In brackets after ≈: the same amount, converted by molar mass.
Assays:
[1] = target: Plasmepsin 4 (Plasmodium falciparum, UniProt Q17SB2); experiment: Inhibition of Plasmodium falciparum plasmepsin 4 using DABCYL-Glu-Arg-Nle-Phe-Leu-Ser-Phe-Pro-EDANS as substrate preincubated for 30 mins followed by substrate addition measured every 1 min within 8 to 15 mins by FRET assay
Outline: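 Plm IV in 0.1 M NaOAc pH 4.5 with 10% glycerol; compounds tested at 0.01–100 μM, preincubated with enzyme 30 min at 37 °C. […] Fluorescence (Ex 336/Em 490 nm) read at 37 °C; rate taken from the linear interval. Triplicate; IC50 fitted from rates; pepstatin A control.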

[2] = target: Cathepsin D (Homo sapiens, UniProt P07339); experiment: Inhibition of human cathepsin D using DABCYL-Glu-Arg-Nle-Phe-Leu-Ser-Phe-Pro-EDANS as substrate preincubated for 30 mins followed by substrate addition measured every 1 min within 8 to 15 mins by FRET assay
[3] = Solubility of the compound in Tris-buffer at pH 7.4 after 16 hrs by HPLC method; assay type: physicochemical; details: for solubility at 16 h: Tris buffer, pH 7.4
Outline: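 A DMSO stock (≈10 mg/mL) was diluted 10 µL into 2 mL of 0.05 M TRIS pH 7.4 (0.5% DMSO final) and shaken 16 h at 25 °C. After filtering off the precipitate, the solution was quantified by reversed-phase HPLC (UV 210 or 254 nm) against a methanol-diluted ≈0.05 mg/mL standard. Working range ≈0.005-0.05 mg/mL.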

[4] = target: Plasmepsin I (Plasmodium falciparum, UniProt P39898); experiment: Inhibition of Plasmodium falciparum plasmepsin-1 using DABCYL-Glu-Arg-Nle-Phe-Leu-Ser-Phe-Pro-EDANS as substrate preincubated for 30 mins followed by substrate addition measured every 1 min within 8 to 15 mins by FRET assay
Outline: (§1)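 Test compounds at 0.01-100 μM preincubated with enzyme in 0.1 M NaOAc pH 4.5, 10% glycerol, for 30 min at 37 °C. […] Fluorescence (Ex 336, Em 490 nm) read at 37 °C. Rate taken from the linear interval only. Triplicate experiments, IC50 from dose-response fit.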

[5] = target: Plasmepsin II (Plasmodium falciparum, UniProt P46925); experiment: Inhibition of Plasmodium falciparum plasmepsin-2 using DABCYL-Glu-Arg-Nle-Phe-Leu-Ser-Phe-Pro-EDANS as substrate preincubated for 30 mins followed by substrate addition measured every 1 min within 8 to 15 mins by FRET assay; outline: as §1
[6] = target: Plasmepsin I (Plasmodium falciparum) (UniProt P39898); experiment: Inhibition of Plasmodium falciparum plasmepsin-1 using DABCYL-Glu-Arg-Nle-Phe-Leu-Ser-Phe-Pro-EDANS as substrate preincubated for 30 mins followed by substrate addition measured every 1 min within 8 to 15 mins by FRET assay
Plasmepsin I (Plasmodium falciparum), sequence (P39898 whole entry, looked up): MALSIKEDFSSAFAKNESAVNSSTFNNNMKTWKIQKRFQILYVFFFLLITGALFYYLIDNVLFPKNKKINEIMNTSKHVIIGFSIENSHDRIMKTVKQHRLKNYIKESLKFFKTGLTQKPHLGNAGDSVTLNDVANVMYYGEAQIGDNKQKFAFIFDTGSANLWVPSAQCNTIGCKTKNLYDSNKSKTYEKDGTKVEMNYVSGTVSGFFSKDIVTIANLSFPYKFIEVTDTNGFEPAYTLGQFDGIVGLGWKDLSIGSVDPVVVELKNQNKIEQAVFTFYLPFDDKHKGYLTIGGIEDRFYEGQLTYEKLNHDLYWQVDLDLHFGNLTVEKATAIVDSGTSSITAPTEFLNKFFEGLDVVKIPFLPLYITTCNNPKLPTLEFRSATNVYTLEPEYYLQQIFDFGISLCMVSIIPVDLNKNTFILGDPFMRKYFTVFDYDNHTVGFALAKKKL

Plasmepsin 4, sequence (Q17SB2 whole entry): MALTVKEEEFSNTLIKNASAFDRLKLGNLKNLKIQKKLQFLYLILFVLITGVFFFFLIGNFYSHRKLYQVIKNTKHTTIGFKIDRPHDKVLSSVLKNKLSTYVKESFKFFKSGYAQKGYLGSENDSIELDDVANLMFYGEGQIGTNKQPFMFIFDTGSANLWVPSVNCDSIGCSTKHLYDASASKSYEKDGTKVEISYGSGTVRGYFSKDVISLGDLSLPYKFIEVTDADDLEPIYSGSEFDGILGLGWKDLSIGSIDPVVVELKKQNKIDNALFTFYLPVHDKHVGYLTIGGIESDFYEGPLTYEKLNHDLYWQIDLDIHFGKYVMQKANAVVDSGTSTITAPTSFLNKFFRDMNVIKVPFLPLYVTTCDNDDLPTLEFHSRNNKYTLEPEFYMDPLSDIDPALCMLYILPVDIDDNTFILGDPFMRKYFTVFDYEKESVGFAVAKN
Plasmepsin II, sequence (P46925 whole entry): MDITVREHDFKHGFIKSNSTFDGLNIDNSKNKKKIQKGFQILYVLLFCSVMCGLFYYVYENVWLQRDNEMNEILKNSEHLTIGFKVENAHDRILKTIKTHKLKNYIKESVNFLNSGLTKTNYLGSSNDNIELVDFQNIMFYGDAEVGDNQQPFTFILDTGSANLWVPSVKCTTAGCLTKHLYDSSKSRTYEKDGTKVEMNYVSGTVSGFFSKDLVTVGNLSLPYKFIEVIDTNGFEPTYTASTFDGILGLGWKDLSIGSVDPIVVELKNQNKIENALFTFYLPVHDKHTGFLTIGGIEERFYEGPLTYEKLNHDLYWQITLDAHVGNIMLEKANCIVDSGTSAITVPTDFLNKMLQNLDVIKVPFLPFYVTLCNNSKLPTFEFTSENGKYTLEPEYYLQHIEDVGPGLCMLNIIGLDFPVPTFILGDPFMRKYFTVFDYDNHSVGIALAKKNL
Cathepsin D, sequence (P07339 65-162 limits assumed): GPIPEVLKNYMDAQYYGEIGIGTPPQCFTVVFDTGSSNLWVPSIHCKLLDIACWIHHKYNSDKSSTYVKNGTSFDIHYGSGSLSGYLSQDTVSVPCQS
Cathepsin D, sequence (P07339 169-412 limits assumed): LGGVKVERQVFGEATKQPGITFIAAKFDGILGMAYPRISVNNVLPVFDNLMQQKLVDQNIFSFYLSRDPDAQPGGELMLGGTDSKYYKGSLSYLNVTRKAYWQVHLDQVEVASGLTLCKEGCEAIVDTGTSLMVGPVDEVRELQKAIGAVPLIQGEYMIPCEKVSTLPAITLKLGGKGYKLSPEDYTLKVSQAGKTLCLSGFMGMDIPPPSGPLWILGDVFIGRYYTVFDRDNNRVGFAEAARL
Plasmepsin I, sequence (P39898 whole entry): as the sequence (P39898 whole entry, looked up) above

Compound	IC50 [1] [nM]	IC50 [2] [nM]	solubility at 16 h [3] [µg/mL]	IC50 [4] [nM]	IC50 [5] [nM]	IC50 [6] [nM]	solubility ([3]; buffer, pH 7.4, 16 h) [µg/mL]
CCCCCc1ccc(-c2cc(CCC(=O)O)c3c(=O)n(CC4CCCO4)c(N)nc3c2)cc1 (racemic)	42	21000	0.1 (≈ 0.216 µM)	50	27		
CC(C)CC(=O)N[C@H](C(=O)N[C@H](C(=O)N[C@@H](CC(C)C)[C@@H](O)CC(=O)N[C@@H](C)C(=O)N[C@@H](CC(C)C)[C@@H](O)CC(=O)O)C(C)C)C(C)C [PEPSTATIN]	0.3			0.42		0.42	
CCCCCCCCc1cc(CCC(=O)O)c2c(=O)n(CC3CCCO3)c(N)nc2c1 (racemic)	110	430		20	22		
Nc1nc2cc(-c3ccc(CCCc4ccccc4)cc3)ccc2c(=O)n1C[C@@H]1CC[C@H](c2ccccc2)O1	130		< 0.01				
CCCCCc1ccc(-c2ccc3c(=O)n(C[C@@H]4CC[C@H](c5ccccc5)O4)c(N)nc3c2)cc1	100		< 0.01				
Nc1nc2cc(-c3ccccc3)cc(-c3ccc(C(=O)O)cc3)c2c(=O)n1C[C@@H]1CC[C@H](c2ccccc2)O1	500	20000		600	280		
Nc1cccc(-c2cc(-c3ccccc3)cc3nc(N)n(CC4CCCO4)c(=O)c23)c1 (racemic)	1000	93000		2000	820		
Nc1nc2cc(-c3ccc(CCCc4ccccc4)cc3)ccc2c(=O)n1CC1CCCO1 (racemic)	100	> 100000		1300	700		
Nc1nc2cc(-c3ccccc3)cc(-c3cccc(C(=O)O)c3)c2c(=O)n1CC1CCCO1 (racemic)	1500	98000		1000	500		
CCCCCc1ccc(-c2cc(-c3ccc(C(=O)O)cc3)c3c(=O)n(CC4CCCO4)c(N)nc3c2)cc1 (racemic)	45	29000	0.03 (≈ 0.0586 µM)	2400	23		
Nc1nc2cc(-c3ccccc3)cc(-c3ccc(C(=O)O)cc3)c2c(=O)n1CC1CCCO1 (racemic)	1400	100000		3500	330		
Nc1nc2cc(-c3ccccc3)cc(-c3ccncc3)c2c(=O)n1CC1CCCO1 (racemic)	2400	> 100000		5000	1000		
CCCCCc1ccc(-c2ccc3c(=O)n(CC4CCCO4)c(N)nc3c2)cc1 (racemic)	92	3200		700	75		
NC(=O)c1ccc(-c2cc(-c3ccccc3)cc3nc(N)n(CC4CCCO4)c(=O)c23)cc1 (racemic)	2500	> 100000		3400	600		
Oc1ccc(/C=C/c2cc(O)cc(O)c2)cc1 [RESVERATROL]		138000					
Nc1nc2cc(-c3ccc(CCCc4ccccc4)cc3)cc(CCC(=O)O)c2c(=O)n1CC1CCCO1 (racemic)	30	13000		740	80		0.01 (≈ 0.0195 µM)
Nc1nc2cc(-c3ccccc3)cc(-c3cccnc3)c2c(=O)n1CC1CCCO1 (racemic)	1500	71000		3000	480		

Source: ChEMBL document CHEMBL4219216, “2-Aminoquinazolin-4(3H)-one based plasmepsin inhibitors with improved hydrophilicity and selectivity” (Bioorg Med Chem, 2018)
